# Calls of active or inactive are those of the source. The calls are words filed in the database; no cut-off is given here.
# Legend:
# Enterococcus faecium [1] = assay: Antibacterial activity against glycopeptide-resistant Enterococcus faecium Efm-HS-08257 vanM after 24 hrs by broth microdilution method; format: functional; conditions: Efm-HS-08257, 24 h
# Summary of the method: (§1)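 Broth microdilution in cation-adjusted Mueller-Hinton II broth. DMSO stocks were diluted in broth and twofold serially from 128 to 0.0625 μg/mL or lower. Each well was inoculated with ~10^5 CFU of exponential-phase bacteria and incubated at 37 °C for 24 h. MIC was the lowest concentration giving complete growth inhibition, read per CLSI. Growth controls contained broth plus DMSO.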
# HK-2 = assay: Cytotoxicity against human HK2 cells assessed as decrease in cell viability at 10 to 100 uM after 72 hrs by CCK8 assay; format: cell-based; conditions: hk-2, 72 h
# Summary of the method: (§2)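 HK-2 and HL-7702 cells were seeded at ~5000 cells/well, incubated overnight, then exposed to compound at final 10, 50 and 100 μM for 72 h. CCK-8 was added for 1.5 h at 37 °C and OD450 read. Viability was OD treated / OD untreated × 100, with triplicates.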
# Enterococcus faecium [2] = assay: Antibacterial activity against glycopeptide-resistant Enterococcus faecium Efm-HS-0649 vanA after 24 hrs by broth microdilution method; format: functional; conditions: Efm-HS-0649, 24 h; summary of the method: as §1
# Enterococcus faecium [3] = assay: Antibacterial activity against glycopeptide-resistant Enterococcus faecium Efm-HS-0847 vanM after 24 hrs by broth microdilution method; format: functional; conditions: Efm-HS-0847, 24 h; summary of the method: as §1
# Staphylococcus aureus [4] = assay: Antibacterial activity against vancomycin/methicillin-susceptible Staphylococcus aureus Newman […] after 24 hrs by broth microdilution method; format: functional
# Summary of the method: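 Broth microdilution in cation-adjusted Mueller-Hinton II broth. […] Each well received ~10^5 CFU of exponential-phase bacteria and was incubated at 37 °C for 24 h. MIC was taken as the lowest concentration giving complete growth inhibition, interpreted per CLSI.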
# Enterococcus faecium [5] = assay: Antibacterial activity against glycopeptide-resistant Enterococcus faecium Efm-HS-06188 vanA after 24 hrs by broth microdilution method; format: functional; conditions: Efm-HS-06188, 24 h; summary of the method: as §1
# L02 = assay: Cytotoxicity against human HL7702 cells assessed as decrease in cell viability at 10 to 100 uM after 72 hrs by CCK8 assay; format: cell-based; conditions: l02, 72 h; summary of the method: as §2
# Staphylococcus aureus [6] = assay: Antibacterial activity against healthcare-associated methicillin-resistant/vancomycin-intermediate Staphylococcus aureus Mu50 after 24 hrs by broth microdilution method; format: functional; conditions: Mu50, 24 h; summary of the method: as §1
# Enterococcus faecium [7] = assay: Antibacterial activity against glycopeptide-resistant Enterococcus faecium Efm-HS-vb01 vanB after 24 hrs by broth microdilution method; format: functional; conditions: Efm-HS-vb01, 24 h; summary of the method: as §1
# Staphylococcus aureus [8] = assay: Antibacterial activity against methicillin-resistant Staphylococcus aureus USA300 LAC infected in BALB/c mouse assessed as mouse survival rate at 7 mg/kg, ip administered as single dose measured after 10 days relative to control; format: functional; conditions: for survival at 7 mg/kg: 240 h
# Summary of the method: (§3)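 Female BALB/c mice, 6−8 weeks old, were anesthetized with pentobarbital and infected retro-orbitally with ~2.35 × 10^8 CFU of exponential-phase USA300 LAC, 15 per group. A single 7 mg/kg ip dose was given 1 h after infection. Deaths were recorded daily to build survival curves.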
# [9] = Clearance in CD1 mouse at 5 mg/kg, iv; format: ADME, organism-based; conditions: in vivo
# Summary of the method: (§4)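 Fasted male CD-1 mice (18−22 g), 5 mg/kg single dose into the tail vein, 6 per group. Blood sampled at 0.25, 0.75, 2, 4, 8 and 24 h and analysed by UPLC-MS/MS. T1/2, AUClast, AUCINF_obs, CL_obs, MRTINF_obs and VSS_obs were calculated for each animal from its time−concentration curve.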
# [10] = Volume of distribution at steady state in CD1 mouse at 5 mg/kg, iv; format: ADME, organism-based; conditions: in vivo, read-out: Vdss
# Summary of the method: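 Fasted male CD-1 mice (18−22 g), 5 mg/kg single dose into the tail vein, 6 per group. T1/2, AUClast, AUCINF_obs, CL_obs, MRTINF_obs and VSS_obs were calculated for each animal from its time−concentration curve.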
# Staphylococcus aureus [11] = assay: Antibacterial activity against healthcare-associated methicillin-resistant/vancomycin-intermediate Staphylococcus aureus Mu50 infected in BALB/c mouse assessed as decrease in liver CFU levels at 7 mg/kg, ip administered twice in 24 hrs interval measured after 5 days; format: functional, organism-based
# Summary of the method: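 Female BALB/c mice, 6−8 weeks old, were anesthetized with pentobarbital and infected retro-orbitally with ~3.8 × 10^8 CFU of exponential-phase Mu50, 12 per group. Treatment started 1 h post-infection: 7 mg/kg ip in sterile water, two doses 24 h apart. At day 5 mice were euthanized and liver homogenates plated on TSA for CFU counts. Groups were compared by two-tailed Mann−Whitney test.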
# [12] = AUClast in CD1 mouse at 5 mg/kg, iv; format: ADME, organism-based; design: dose 5 mg/kg, route intravenous, time 0 - last; conditions: in vivo; summary of the method: as §4
# [13] = Half life in CD1 mouse at 5 mg/kg, iv; format: ADME, organism-based; conditions: in vivo; summary of the method: as §4
# [14] = MRT (infinity) in CD1 mouse at 5 mg/kg, iv; format: ADME, organism-based; conditions: in vivo; summary of the method: as §4
# [15] = AUC (infinity) in CD1 mouse at 5 mg/kg, iv; format: ADME, organism-based; design: dose 5 mg/kg, route intravenous, time infinity; conditions: in vivo; summary of the method: as §4
# Blood = assay: Drug uptake in CD1 mouse blood at 5 mg/kg, iv; format: ADME, organism-based; conditions: in vivo; summary of the method: as §4
# Staphylococcus aureus [16] = assay: Potency index, ratio of telavancin MIC90 to test compound MIC90 for vancomycin/methicillin-susceptible Staphylococcus aureus Newman […]; format: functional
# Staphylococcus aureus [17] = assay: Antibacterial activity against methicillin-resistant Staphylococcus aureus USA300 LAC infected in BALB/c mouse assessed as increase in mouse survival rate at 7 mg/kg, ip administered as single dose after 10 days relative to control; format: functional, organism-based; summary of the method: as §3
# Enterococcus faecium [18] = assay: Potency index, ratio of oritavancin MIC90 to test compound MIC90 for glycopeptide-resistant Enterococcus faecium Efm-HS-vb01 vanB; format: functional
# Enterococcus faecium [19] = assay: Potency index, ratio of telavancin MIC90 to test compound MIC90 for glycopeptide-resistant Enterococcus faecium Efm-HS-vb01 vanB; format: functional
Compound,MIC (Enterococcus faecium [1]) [µg/mL],Activity (HK-2),MIC (Enterococcus faecium [2]) [µg/mL],MIC (Enterococcus faecium [3]) [µg/mL],MIC90 (Staphylococcus aureus [4]) [µg/mL],MIC (Enterococcus faecium [5]) [µg/mL],Activity (L02),MIC90 (Staphylococcus aureus [6]) [µg/mL],MIC (Enterococcus faecium [7]) [µg/mL],clearance [9] [mL/min/kg],Vd [10] [L/kg],Activity (Staphylococcus aureus [11]),AUC(0-t) [12] [ng·h/mL],half-life [13] [h],MRT inf [14] [h],AUC(0-inf) [15] [ng·h/mL],Drug uptake (Blood) [µg/mL],Ratio (Staphylococcus aureus [16]),Activity (Staphylococcus aureus [17]),also measured
CN[C@H](CC(C)C)C(=O)N[C@H]1C(=O)N[C@@H](CC(N)=O)C(=O)N[C@H]2C(=O)N[C@H]3C(=O)N[C@H](C(=O)N[C@H](C(=O)O)c4cc(O)c(CNCCO[C@@H]5O[C@H](CO)[C@H](O)[C@H](O)[C@H]5O)c(O)c4-c4cc3ccc4O)[C@H](O)c3ccc(c(Cl)c3)Oc3cc2cc(c3O[C@@H]2O[C@H](CO)[C@@H](O)[C@H](O)[C@H]2O[C@H]2C[C@](C)(NCc3ccc(-c4ccc(Cl)cc4)cc3)[C@H](O)[C@H](C)O2)Oc2ccc(cc2Cl)[C@H]1O,4,Non-Toxic,4,16,0.06,2,Non-Toxic,0.25,0.12,–,–,–,–,–,–,–,–,–,–,–
CN[C@H](CC(C)C)C(=O)N[C@H]1C(=O)N[C@@H](CC(N)=O)C(=O)N[C@H]2C(=O)N[C@H]3C(=O)N[C@H](C(=O)N[C@H](C(=O)O)c4cc(O)cc(O)c4-c4cc3ccc4O)[C@H](O)c3ccc(c(Cl)c3)Oc3cc2cc(c3O[C@@H]2O[C@H](CO)[C@@H](O)[C@H](O)[C@H]2O[C@H]2C[C@](C)(N)[C@H](O)[C@H](C)O2)Oc2ccc(cc2Cl)[C@H]1O [VANCOMYCIN],> 128,Toxic,> 128,> 128,2,> 128,Toxic,8,64,68.7,3.08,inactive,–,–,–,–,–,–,–,survival at 7 mg/kg (Staphylococcus aureus [8]): 6.67%
CN[C@H](CC(C)C)C(=O)N[C@H]1C(=O)N[C@@H](CC(N)=O)C(=O)N[C@H]2C(=O)N[C@H]3C(=O)N[C@H](C(=O)N[C@H](C(=O)O)c4cc(O)c(CN[C@H]5C(O)O[C@H](CO)[C@H](O)[C@@H]5O)c(O)c4-c4cc3ccc4O)[C@H](O)c3ccc(c(Cl)c3)Oc3cc2cc(c3O[C@@H]2O[C@H](CO)[C@@H](O)[C@H](O)[C@H]2O[C@H]2C[C@](C)(NCc3ccc(-c4ccc(Cl)cc4)cc3)[C@H](O)[C@H](C)O2)Oc2ccc(cc2Cl)[C@H]1O (stereo partly drawn),4,–,2,8,0.03,2,–,0.12,0.25,7,1.75,Active,12100,3.81,4.18,12200,> 1,8 - 16,–,survival at 7 mg/kg (Staphylococcus aureus [8]): 93.3%
CN[C@H](CC(C)C)C(=O)N[C@H]1C(=O)N[C@@H](CC(N)=O)C(=O)N[C@H]2C(=O)N[C@H]3C(=O)N[C@H](C(=O)N[C@H](C(=O)O)c4cc(O)c(CNCCO)c(O)c4-c4cc3ccc4O)[C@H](O)c3ccc(c(Cl)c3)Oc3cc2cc(c3O[C@@H]2O[C@H](CO)[C@@H](O)[C@H](O)[C@H]2O[C@H]2C[C@](C)(NCc3ccc(-c4ccc(C(F)(F)F)cc4)cc3)[C@H](O)[C@H](C)O2)Oc2ccc(cc2Cl)[C@H]1O,2,–,1,4,0.015,1,–,0.12,≤ 0.06,–,–,–,–,–,–,–,–,–,Active,–
CCCCCCCCCCNCCN[C@@]1(C)C[C@H](O[C@H]2[C@H](Oc3c4cc5cc3Oc3ccc(cc3Cl)[C@@H](O)[C@@H](NC(=O)[C@@H](CC(C)C)NC)C(=O)N[C@@H](CC(N)=O)C(=O)N[C@H]5C(=O)N[C@H]3C(=O)N[C@H](C(=O)N[C@H](C(=O)O)c5cc(O)c(CNCP(=O)(O)O)c(O)c5-c5cc3ccc5O)[C@H](O)c3ccc(c(Cl)c3)O4)O[C@H](CO)[C@@H](O)[C@@H]2O)O[C@@H](C)[C@H]1O [TELAVANCIN],0.12,Non-Toxic,4,4,0.25,8,Toxic,1,1,5.1,–,Active,–,–,–,–,–,–,–,Activity (Staphylococcus aureus [8]): Active
CN[C@H](CC(C)C)C(=O)N[C@H]1C(=O)N[C@@H](CC(N)=O)C(=O)N[C@H]2C(=O)N[C@H]3C(=O)N[C@H](C(=O)N[C@H](C(=O)O)c4cc(O)c(CN[C@H]5C(O)O[C@H](CO)[C@H](O)[C@@H]5O)c(O)c4-c4cc3ccc4O)[C@H](O)c3ccc(c(Cl)c3)Oc3cc2cc(c3O[C@@H]2O[C@H](CO)[C@@H](O)[C@H](O)[C@H]2O[C@H]2C[C@](C)(NCc3ccc(-c4ccc(C(F)(F)F)cc4)cc3)[C@H](O)[C@H](C)O2)Oc2ccc(cc2Cl)[C@H]1O (stereo partly drawn),2,–,1,4,0.015,1,–,0.12,≤ 0.06,3.45,0.9,–,20100,3.45,4.41,24300,> 1,8 - 16,Active,Ratio (Enterococcus faecium [18]): 4; Ratio (Enterococcus faecium [19]): 16
CN[C@H](CC(C)C)C(=O)N[C@H]1C(=O)N[C@@H](CC(N)=O)C(=O)N[C@H]2C(=O)N[C@H]3C(=O)N[C@H](C(=O)N[C@H](C(=O)O)c4cc(O)c(CNCCCNC(=O)[C@H](O)[C@@H](O)[C@H](O)[C@H](O)CO)c(O)c4-c4cc3ccc4O)[C@H](O)c3ccc(c(Cl)c3)Oc3cc2cc(c3O[C@@H]2O[C@H](CO)[C@@H](O)[C@H](O)[C@H]2O[C@H]2C[C@](C)(NCc3ccc(-c4ccc(C(F)(F)F)cc4)cc3)[C@H](O)[C@H](C)O2)Oc2ccc(cc2Cl)[C@H]1O,4,–,2,8,0.06,1,–,0.25,0.5,6.4,1.83,–,10700,3.72,4.79,13400,> 1,8 - 16,Active,–

# From ChEMBL document CHEMBL4052823, “Extra Sugar on Vancomycin: New Analogues for Combating Multidrug-Resistant Staphylococcus aureus and Vancomycin-Resistant Enterococci” (J Med Chem, 2018)
